Data published in ChEMBL document CHEMBL1141286, “Benzochromenones from the marine crinoid Comantheria rotula inhibit hypoxia-inducible factor-1 (HIF-1) in cell-based reporter assays and differentially suppress the growth of certain tumor cell lines” (J Nat Prod, 2007).

What was measured:
[1] = test system: SF-268; test: Growth inhibition of human SF268 cells; format: functional; settings: for TGI: read-out: Log TGI (converted)
[2] = DPPH radical scavenging activity relative to Trolox; format: functional; parameters: concentration or dose not given beside the values
Summary of the method: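 Compounds were made up as DMSO stocks and diluted in isopropanol to a final 10 μM. Each was mixed with DPPH in isopropanol at 10 μM or 30 μM DPPH, and absorbance was read at 515 nm. Scavenging was calculated as [1 − OD515(compound)/OD515(control)] × 100, then expressed as a percentage of Trolox activity. One experiment was run in triplicate.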

[3] = test system: OVCAR-8; test: Growth inhibition of human OVACAR8 cells; format: functional; settings: for TGI: read-out: Log TGI (converted)
[4] = Inhibition of 1,10-phenanthroline-induced HIF1 activation in PC3 cells by TK-luciferase assay; format: cell-based; settings: Homo sapiens, PC-3
Summary of the method: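 HIF-1 reporter (pHRE-TK-Luc) assays in transfected PC-3 or T47D cells; HIF-1 induced by hypoxia or by the hypoxia mimetic 1,10-phenanthroline (10 μM); compounds at half-log concentrations; luciferase activity measured; IC50 from experiments in triplicate.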

[5] = test system: CCRF-CEM; test: Growth inhibition of human CCRF-CEM cells; format: functional; settings: for TGI: read-out: Log TGI (converted)
[6] = test system: OVCAR-4; test: Growth inhibition of human OVACAR4 cells; format: functional; settings: for TGI: read-out: Log TGI (converted)
[7] = test system: NCI/ADR-RES; test: Growth inhibition of human NCI/ADR-RES cells; format: functional; settings: for TGI: read-out: Log TGI (converted)
[8] = test system: SW-620; test: Growth inhibition of human SW620 cells; format: functional; settings: for CC50: read-out: Log LC50 (the source's name) (converted); for TGI: read-out: Log TGI (converted)
[9] = test system: A549; test: Growth inhibition of human A549 cells; format: functional; settings: for CC50: read-out: Log LC50 (the source's name) (converted); for TGI: read-out: Log TGI (converted)
[10] = test system: HL-60; test: Growth inhibition of human HL60 cells; format: functional; settings: for TGI: read-out: Log TGI (converted)
[11] = test system: IGROV-1; test: Growth inhibition of human IGROV1 cells; format: functional; settings: for CC50: read-out: Log LC50 (the source's name) (converted); for TGI: read-out: Log TGI (converted)
[12] = test system: MOLT-4; test: Growth inhibition of human MOLT4 cells; format: functional; settings: for CC50: read-out: Log LC50 (the source's name) (converted); for TGI: read-out: Log TGI (converted)
[13] = test system: SF-539; test: Growth inhibition of human SF539 cells; format: functional; settings: for TGI: read-out: Log TGI (converted)
[14] = test system: UACC-62; test: Growth inhibition of human UACC62 cells; format: functional; settings: for TGI: read-out: Log TGI (converted)
[15] = test system: NCI-H460; test: Growth inhibition of human NCI-H460 cells; format: functional; settings: for CC50: read-out: Log LC50 (the source's name) (converted); for TGI: read-out: Log TGI (converted)
[16] = test system: OVCAR-5; test: Growth inhibition of human OVACAR5 cells; format: functional; settings: for TGI: read-out: Log TGI (converted)
[17] = Growth inhibition of human OVACAR3 cells; format: functional; settings: for CC50: read-out: Log LC50 (the source's name) (converted); for TGI: read-out: Log TGI (converted)
[18] = test system: NCI-H23; test: Growth inhibition of human NCI-H23 cells; format: functional; settings: for CC50: read-out: Log LC50 (the source's name) (converted); for TGI: read-out: Log TGI (converted)
[19] = test system: LOX IMVI; test: Growth inhibition of human LOXIMVI cells; format: functional; settings: for TGI: read-out: Log TGI (converted)
[20] = test system: MDA-MB-435; test: Growth inhibition of human MDA-MB-435 cells; format: functional; settings: for TGI: read-out: Log TGI (converted)
[21] = test system: TK-10; test: Growth inhibition of human TK10 cells; format: functional; settings: for TGI: read-out: Log TGI (converted)
[22] = test system: U-251; test: Growth inhibition of human U251 cells; format: functional; settings: for TGI: read-out: Log TGI (converted)

COc1cc(O)cc2cc3oc(C)cc(=O)c3c(OC)c12 [COMANTHERIN]
GI50 [1]: 85.1 µM | LC50 [1]: > 100 µM | TGI [1]: > 100 µM | Activity [2]: 40% | GI50 [3]: > 100 µM | LC50 [3]: > 100 µM | TGI [3]: > 100 µM | IC50 [4]: > 10 µM | GI50 [5]: 2.09 µM | LC50 [5]: > 100 µM | TGI [5]: > 100 µM | GI50 [6]: > 100 µM | LC50 [6]: > 100 µM | TGI [6]: > 100 µM | GI50 [7]: > 100 µM | LC50 (concentration killing 50% of cells) [7]: > 100 µM | TGI [7]: > 100 µM | GI50 [8]: > 100 µM | CC50 [8]: > 100 µM | TGI [8]: > 100 µM | GI50 [9]: > 100 µM | CC50 [9]: > 100 µM | TGI [9]: > 100 µM | GI50 [10]: > 100 µM | LC50 [10]: > 100 µM | TGI [10]: > 100 µM | GI50 [11]: > 100 µM | CC50 [11]: > 100 µM | TGI [11]: > 100 µM | GI50 [12]: > 100 µM | CC50 [12]: > 100 µM | TGI [12]: > 100 µM | GI50 [13]: > 100 µM | LC50 [13]: > 100 µM | TGI [13]: > 100 µM | GI50 [14]: > 100 µM | LC50 (lethal concentration, 50% cell kill) [14]: > 100 µM | TGI [14]: > 100 µM | GI50 [15]: > 100 µM | CC50 [15]: > 100 µM | TGI [15]: > 100 µM | GI50 [16]: > 100 µM | LC50 [16]: > 100 µM | TGI [16]: > 100 µM | GI50 [17]: > 100 µM | CC50 [17]: > 100 µM | TGI [17]: > 100 µM | GI50 [18]: > 100 µM | CC50 [18]: > 100 µM | TGI [18]: > 100 µM | GI50 [19]: > 100 µM | LC50 [19]: > 100 µM | TGI [19]: > 100 µM | GI50 [20]: > 100 µM | LC50 [20]: > 100 µM | TGI [20]: > 100 µM | GI50 [21]: > 100 µM | LC50 [21]: > 100 µM | TGI [21]: > 100 µM | GI50 [22]: 100 µM | LC50 [22]: > 100 µM | TGI [22]: > 100 µM

COc1cc(O)cc2cc3oc(C)cc(=O)c3c(O)c12
GI50 [1]: 30.2 µM | LC50 [1]: > 100 µM | TGI [1]: > 100 µM | Activity [2]: 40% | GI50 [3]: 27.5 µM | LC50 [3]: > 100 µM | TGI [3]: > 100 µM | IC50 [4]: 2.5 µM | GI50 [5]: 30.2 µM | LC50 [5]: > 100 µM | TGI [5]: 100 µM | GI50 [6]: 45.7 µM | LC50 [6]: > 100 µM | TGI [6]: > 100 µM | GI50 [7]: 22.4 µM | LC50 (concentration killing 50% of cells) [7]: > 100 µM | TGI [7]: > 100 µM | GI50 [8]: 0.295 µM | CC50 [8]: > 100 µM | TGI [8]: 17 µM | GI50 [9]: 29.5 µM | CC50 [9]: > 100 µM | TGI [9]: > 100 µM | GI50 [10]: 20.9 µM | LC50 [10]: 83.2 µM | TGI [10]: 41.7 µM | GI50 [11]: 0.437 µM | CC50 [11]: > 100 µM | TGI [11]: 23.4 µM | GI50 [12]: 17.8 µM | CC50 [12]: > 100 µM | TGI [12]: 51.3 µM | GI50 [13]: 27.5 µM | LC50 [13]: > 100 µM | TGI [13]: 87.1 µM | GI50 [14]: 29.5 µM | LC50 (lethal concentration, 50% cell kill) [14]: > 100 µM | TGI [14]: > 100 µM | GI50 [15]: 19.1 µM | CC50 [15]: > 100 µM | TGI [15]: 50.1 µM | GI50 [16]: 46.8 µM | LC50 [16]: > 100 µM | TGI [16]: > 100 µM | GI50 [17]: > 100 µM | CC50 [17]: 22.4 µM | TGI [17]: 91.2 µM | GI50 [18]: 24.5 µM | CC50 [18]: > 100 µM | TGI [18]: 83.2 µM | GI50 [19]: 18.2 µM | LC50 [19]: > 100 µM | TGI [19]: 52.5 µM | GI50 [20]: 27.5 µM | LC50 [20]: > 100 µM | TGI [20]: > 100 µM | GI50 [21]: 20.4 µM | LC50 [21]: > 100 µM | TGI [21]: 61.7 µM | GI50 [22]: 33.1 µM | LC50 [22]: > 100 µM | TGI [22]: > 100 µM
